Activity data for four compounds are collected here from ChEMBL document CHEMBL1212902, “Efficient synthesis and biological evaluation of demethyl geranylgeranoic acid derivatives” (Bioorg Med Chem, 2010).

The source made the active and inactive calls. The rule behind the calls is not given here.

The target of assay [1] is T1, Retinoic acid receptor beta (Homo sapiens) (UniProt P10826).
T1 sequence (whole entry): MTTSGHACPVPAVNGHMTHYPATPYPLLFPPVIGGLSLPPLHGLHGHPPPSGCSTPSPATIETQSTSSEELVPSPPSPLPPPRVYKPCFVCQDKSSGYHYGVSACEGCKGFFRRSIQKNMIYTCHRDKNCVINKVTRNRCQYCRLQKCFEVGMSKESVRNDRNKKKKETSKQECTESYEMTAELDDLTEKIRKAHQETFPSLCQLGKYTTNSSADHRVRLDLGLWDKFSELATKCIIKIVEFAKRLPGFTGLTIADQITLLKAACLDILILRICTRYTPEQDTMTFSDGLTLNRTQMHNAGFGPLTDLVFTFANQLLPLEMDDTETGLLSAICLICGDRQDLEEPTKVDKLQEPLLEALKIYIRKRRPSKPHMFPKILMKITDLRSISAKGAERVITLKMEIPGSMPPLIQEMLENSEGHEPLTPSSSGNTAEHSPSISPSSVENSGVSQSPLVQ
In words: Transcriptional activation of human RARbeta expressed in human MG63 cells coexpressing RARE at 1 uM after 48 hrs by luciferase reporter gene assay. It is filed as cell-based. The note with it: MG-63. Summed up:
(§1)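 MG-63 cells were seeded at 2 × 10^5/well, then transfected using Tfx-50 with an SV40-Luc pGL3 reporter plus pRL-CMV. Cells were treated at 10^-6 M for 2 days. Luciferase was normalised to Renilla and reported as fold versus ethanol control, from at least three repeats with SEM.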
(In a reporter assay the amount or activity of a reporter protein is the signal.)

For assay [2], the target named is T2, Cellular retinoic acid-binding protein 2 (Rattus norvegicus) (UniProt P51673).
T2 sequence (whole entry): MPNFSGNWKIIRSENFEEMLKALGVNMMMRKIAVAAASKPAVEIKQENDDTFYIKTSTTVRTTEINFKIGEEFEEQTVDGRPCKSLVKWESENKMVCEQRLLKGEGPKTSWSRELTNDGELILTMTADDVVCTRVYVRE
In words: Transcriptional activation of rat CRABP2 expressed in human MG63 cells coexpressing RXRE at 1 uM after 48 hrs. The note with it: MG-63. In kind it is cell-based. Put shortly: as §1

The subject of assay [3] is HL-60. In words: Antiproliferative activity against human HL60 cells after 24 hrs. It is filed as functional, cell-based.
Assay [4] concerns HL-60. Put plainly: Cell cycle arrest in human HL60 cells assessed as accumulation at G0/G1 phase at 25 uM after 24 hrs by flow cytometry. It is filed as functional, cell-based. Put shortly: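 HL-60 cells grown in RPMI-1640 with 10% charcoal-stripped FCS and kanamycin at 37 °C in 5% CO2. Cells were exposed at 2.5 × 10^-5 M for 24 h, stained with propidium iodide at 4 °C for 20 min and analysed on a 488 nm flow cytometer. The percentage of cells in G0/G1 is given relative to untreated cells.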
(Flow cytometry measures light scatter and fluorescence of single cells or particles in a stream.)

The target in assay [5] is T3, Retinoic acid receptor RXR-alpha (Homo sapiens) (UniProt P19793).
T3 sequence (whole entry): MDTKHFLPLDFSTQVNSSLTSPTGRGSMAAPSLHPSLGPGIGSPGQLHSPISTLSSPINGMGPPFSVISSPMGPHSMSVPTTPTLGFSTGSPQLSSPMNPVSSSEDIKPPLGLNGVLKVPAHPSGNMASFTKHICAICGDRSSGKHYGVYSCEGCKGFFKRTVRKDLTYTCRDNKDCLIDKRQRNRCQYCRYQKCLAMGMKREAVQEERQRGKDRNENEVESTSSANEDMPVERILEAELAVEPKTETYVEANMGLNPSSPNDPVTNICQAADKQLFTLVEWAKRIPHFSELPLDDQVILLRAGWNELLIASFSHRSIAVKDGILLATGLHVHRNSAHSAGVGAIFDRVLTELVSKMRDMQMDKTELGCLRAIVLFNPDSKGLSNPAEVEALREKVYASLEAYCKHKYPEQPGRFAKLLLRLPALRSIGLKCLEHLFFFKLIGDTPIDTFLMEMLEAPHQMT
Put plainly: Transcriptional activation of Gal4-tagged human RXRalpha expressed in human MG63 cells at 1 uM after 48 hrs. The conditions noted are these: MG-63. In kind it is cell-based. Summed up:
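Human osteosarcoma MG-63 cells in DMEM with 10% charcoal-stripped FCS were seeded at 2 × 10^5/well the day before transfection. They were cotransfected with human RXR fused to the GAL4 DNA-binding domain, a GAL4-site luciferase reporter and a pRL-CMV control. Cells were then exposed at 10^-6 M for 48 h. Firefly luciferase was normalised to Renilla and expressed as fold over ethanol vehicle, from three experiments with SEM.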

Assay [6] has as its system HL-60. In words: Induction of cell differentiation in human HL60 cells assessed as differentiation in to granulocytes. In kind it is functional, cell-based.
For assay [7], the system named is HL-60. In words: Induction of apoptosis in human HL60 cells after 24 hrs. The conditions noted are these: in the assay text read “after 3 days” for “after 24 hrs”. In kind it is functional, cell-based. Summed up: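 HL-60 cells were seeded at 10^5 cells/well in RPMI-1640 and treated at 10^-6–10^-4 M. They were propidium iodide-stained and analysed by flow cytometry for cell cycle. Apoptosis is expressed as percent dead cells relative to the total untreated cell count, shown as mean with SEM.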

For `C/C=C/CC/C(C)=C/CC/C(C)=C/CC/C(C)=C/C(=O)O`, the outcome in assay [1] was Active. Moreover, the result in assay [2] was inactive.

Regarding `CC(C)=CCC/C(C)=C/CC/C(C)=C/CC/C=C/C(=O)O`, the result in assay [1], in assay [3], in assay [4], in assay [5], in assay [6] and in assay [7] was Active. Moreover, in assay [2], the outcome was inactive.

`CC(C)=CCC/C=C/CC/C(C)=C/CC/C(C)=C/C(=O)O`: the outcome in assay [1] was Active. Besides, the outcome in assay [2] was inactive.

As for `CC(C)=CCC/C(C)=C/CC/C=C/CC/C(C)=C/C(=O)O`, in assay [1], the result was Active. In assay [2], the result was inactive.
